Reference: ChEMBL document CHEMBL1131263, “Substituted tetrahydropyrrolo[2,1-b]oxazol-5(6H)-ones and tetrahydropyrrolo[2,1-b]thiazol-5(6H)-ones as hypoglycemic agents” (1998)

Assay: lowest concentration at which glucose utilized was greater than or equal to 140% of control value tested in a glucose utilization L6 myocyte in vitro assay
Format: functional, Rattus norvegicus
In short: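 Differentiated rat L6 myotubes (day 11 or 13 after plating) exposed 20 h to compound in serum-free DMEM with 15 mM glucose and 1% final DMSO. Tested in quadruplicate at 3, 10, 30, 100, 300 µM. Glucose left in the medium read by glucose oxidase. Value is the lowest concentration giving at least 40% more utilization than control.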

| Compound | Lowest effective concentration for glucose utilization ≥140% of control [µM] |
| --- | --- |
| Clc1ccc(OCc2cc(-c3ccc(Cl)cc3)no2)cc1 | >300 |
| CC(=O)N1C[C@@H](COc2ccc(Cl)cc2)O[C@@H]1c1ccc(Cl)cc1 | 100 |
| OCc1cc(-c2ccccc2)no1 | >300 |
| C[C@]12CCC(=O)N1C[C@@H](COc1ccc(Cl)cc1)O2 | >300 |
| CC(=O)N1C[C@@H](COc2ccc(Cl)cc2)S[C@@H]1c1ccc(Cl)cc1 | 300 |
| CC(=O)N1C[C@@H](COc2ccc(Cl)cc2)O[C@@H]1c1ccc(Cl)c(C(F)(F)F)c1 | 30 |
| CC1(C)C[C@]2(c3ccc(Oc4ccccc4)cc3)O[C@H](COc3ccc(Cl)cc3)CN2C1=O | 30 |
| O=C1CC[C@]2(c3ccc(Cl)c(C(F)(F)F)c3)O[C@H](COc3ccc(Cl)cc3)CN12 | 10 |
| CC(=O)N1CCS[C@@H]1c1ccc(Cl)cc1 | >300 |
| CS(=O)(=O)N1C[C@H](COc2ccc(Cl)cc2)O[C@@H]1c1ccc(Cl)c(Cl)c1 | 30 |
| C=CCOC[C@@H]1CN2C(=O)CC[C@]2(c2ccc(Cl)cc2)O1 | >300 |
| O=C1CC[C@]2(c3ccccc3)OC[C@@H](O)CN12 | >300 |
| COc1ccc([C@H]2O[C@@H](COc3ccc(Cl)cc3)CN2C(C)=O)cc1 | >300 |
| Cc1c(C)c2c(c(C)c1O)CCC(C)(COc1ccc(CC3SC(=O)NC3=O)cc1)O2 (configuration not stated) [TROGLITAZONE] | 30 |
| CS(=O)(=O)N1CCS[C@@H]1c1ccc(Cl)cc1 | 300 |
| COc1ccc([C@]23CCC(=O)N2C[C@H](COc2ccc(Cl)cc2)O3)cc1 | >300 |

| Compound | Lowest effective concentration for glucose utilization ≥140% of control [µM] |
| --- | --- |
| CC(C)(C)c1cc(CO)on1 | >300 |
| OCCc1cc(-c2ccc(Cl)cc2)no1 | 100 |
| CC(C)(C)[C@]12CCC(=O)N1C[C@@H](COc1ccc(Cl)cc1)O2 | >300 |
| O=C1CC[C@]2(c3ccc(Cl)cc3)O[C@@H](CNc3ccc(Cl)cc3)CN12 | >300 |
| O=C1CCC[C@]2(c3ccc(Oc4ccccc4)cc3)O[C@H](COc3ccc(Cl)cc3)CN12 | 100 |
| O=C1CC[C@]2(c3ccc(Cl)cc3)O[C@H](CCc3ccccc3)CN12 | >300 |
| CC(=O)N1C[C@H](COc2ccc(Cl)cc2)O[C@@H]1c1ccc(Cl)c(C(F)(F)F)c1 | 30 |
| O=C(Nc1ccccc1)N1C[C@@H](COc2ccc(Cl)cc2)O[C@@H]1c1ccc(Cl)c(Cl)c1 | 30 |
| O=C1CC[C@]2(C3CCCCC3)O[C@H](COc3ccc(Cl)cc3)CN12 | 100 |
| CC(=O)N1C[C@H](COc2ccc(Cl)cc2)O[C@@H]1c1ccc(Cl)c(Cl)c1 | 30 |
| C/N=C(\S)N1CCS[C@@H]1c1ccc(Cl)cc1 | 300 |
| O=C1CC[C@]2(C3CCCCC3)O[C@@H](COc3ccc(Cl)cc3)CN12 | >300 |
| CN(C)C(=N)NC(=N)N.Cl [METFORMIN HYDROCHLORIDE] | 1000 |
| O=C1CC[C@]2(c3ccncc3)O[C@@H](COc3ccc(Cl)cc3)CN12 | 100 |
| O=C1CCC[C@]2(c3ccc(Cl)cc3)SCCN12 | >300 |
| O=C1CC[C@]2(c3ccc(Cl)cc3)O[C@@H](CCc3ccccc3)CN12 | >300 |
